Experimental data as given in ChEMBL document CHEMBL4613265, “Novel Human Neutral Sphingomyelinase 2 Inhibitors as Potential Therapeutics for Alzheimer's Disease” (J Med Chem, 2020).

Assays:
[1] = Stability in human liver microsomes assessed as parent compound remaining at 1 uM measured after 60 mins in absence of NADPH by LC-MS/MS analysis; format: ADME, Microsome; conditions: for remaining at 1 h, 1 µM: liver microsomes, read-out: Stability
How it was run: (§1)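 Cofactor-free control for cofactor-independent degradation. Mouse or human liver microsomes at 0.2 mg/mL, 1 μM compound (final), 100 mM potassium phosphate at pH 7.4, no NADPH regenerating system. Adding microsomes started the reaction; run in triplicate. Sampled at 60 min and quenched with three volumes of ice-cold acetonitrile spiked with internal standard.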

Cytochrome P450 = assay: Stability in human liver microsomes assessed as CYP450-mediated metabolism by measuring parent compound remaining at 1 uM measured after 60 mins in presence of NADPH generating system by LC-MS/MS analysis; format: ADME; conditions: 1 h
How it was run: (§2)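 Liver microsomes from mouse or human, 0.2 mg/mL, with 1 μM compound (final) in 100 mM potassium phosphate at pH 7.4. Adding microsomes started the reaction; triplicates. After 60 min, quenched with 3 volumes of ice-cold acetonitrile containing internal standard.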

[2] = Stability in mouse liver microsomes assessed as CYP450-mediated metabolism by measuring parent compound remaining at 1 uM measured after 60 mins in presence of NADPH generating system by LC-MS/MS analysis; format: ADME; conditions: 1 h; how it was run: as §2
[3] = Stability in mouse liver microsomes assessed as parent compound remaining at 1 uM measured after 60 mins in absence of NADPH by LC-MS/MS analysis; format: ADME, Microsome; conditions: for remaining at 1 h, 1 µM: liver microsomes, read-out: Stability; how it was run: as §1

| Compound | remaining at 1 h, 1 µM [1] [%] | Stability (Cytochrome P450) [%] | Parent compound remaining [2] [%] | remaining at 1 h, 1 µM [3] [%] | Stability ([1]; microsomes, 1 h, 1 µM) | Stability ([3]; microsomes, 1 h, 1 µM) |
| --- | --- | --- | --- | --- | --- | --- |
| COc1ccc(-c2c(C)nc3c(N4CC[C@@H](NS(=O)(=O)c5cccs5)C4)cc(C)nn23)cc1OC | > 95 | 95 | 78 | > 95 | – | – |
| COc1ccc(-c2c(C)nc3c(N4CC[C@@H](NC(=O)Nc5ccccc5)C4)cc(C)nn23)cc1OC | > 95 | 90 | 87 | > 95 | – | – |
| COc1ccc(-c2c(C)nc3c(N4CC[C@@H](NS(=O)(=O)c5ccc(C#N)cc5)C4)cc(C)nn23)cc1OC | > 95 | – | – | > 95 | – | – |
| COc1ccc(-c2c(C)nc3c(N4CC[C@@H](O)C4)cc(C)nn23)cc1OC | > 95 | – | – | > 95 | – | – |
| COc1ccc(-c2cnc3c(N4CC[C@@H](NC(C)=O)C4)ccnn23)cc1OC | > 95 | 92 | 68 | > 95 | – | – |
| COc1ccc(-c2c(C)nc3c(N4CC[C@@H](NC(=O)NC(C)C)C4)cc(C)nn23)cc1OC | > 95 | – | – | > 95 | – | – |
| COc1ccc(-c2c(C)nc3c(N4CC[C@@H](NS(=O)(=O)c5ccc(NC(C)=O)cc5)C4)cc(C)nn23)cc1OC | > 95 | – | – | > 95 | – | – |
| COc1ccc(-c2c(C)nc3c(N4CC[C@@H](NC(=O)Oc5ccc6ccccc6c5)C4)cc(C)nn23)cc1OC | > 95 | – | – | > 95 | – | – |
| COc1ccc(-c2c(C)nc3c(N4CC=CC4)cc(C)nn23)cc1OC | > 95 | – | – | > 95 | – | – |
| COc1ccc(-c2c(C)nc3c(N4CC[C@@H](NS(=O)(=O)c5ccccc5)C4)cc(C)nn23)cc1OC | > 95 | 43 | 20 | > 95 | – | – |
| COc1ccc(-c2c(C)nc3c(N4CC[C@@H](NC(=O)OCc5ccccc5)C4)cc(C)nn23)cc1OC | > 95 | – | – | > 95 | – | – |
| COc1ccc(-c2c(C)nc3c(N4CC[C@H](O)C4)cc(C)nn23)cc1OC | > 95 | – | – | > 95 | – | – |
| COc1ccc(-c2c(C)nc3c(N4CC[C@@H](NC(=O)OC5CCCCC5)C4)cc(C)nn23)cc1OC | > 95 | – | – | > 95 | – | – |
| COc1ccc(-c2c(C)nc3c(N4CC[C@@H](NC(=O)[C@@H](OC)c5ccccc5)C4)cc(C)nn23)cc1OC | > 95 | – | – | > 95 | – | – |
| CCCCCC(=O)N[C@@H]1CCN(c2cc(C)nn3c(-c4ccc(OC)c(OC)c4)c(C)nc23)C1 | > 95 | 88 | 52 | > 95 | – | – |
| COc1ccc(-c2c(C)nc3c(N4CC[C@@H](OC(C)=O)C4)cc(C)nn23)cc1OC | > 95 | – | – | > 95 | – | – |
| COc1ccc(-c2cnc3c(N4CC[C@@H](NC(C)=O)C4)cc(C)nn23)cc1OC | > 95 | 28 | 53 | > 95 | – | – |
| COc1ccc(-c2c(C)nc3c(N4CC[C@@H](NS(=O)(=O)c5ccc(C(F)(F)F)cc5)C4)cc(C)nn23)cc1OC | > 95 | 61 | 15 | > 95 | – | – |
| COc1ccc(-c2c(C)nc3c(N4CC[C@@H](N=[N+]=[N-])C4)cc(C)nn23)cc1OC | > 95 | – | – | > 95 | – | – |

| Compound | remaining at 1 h, 1 µM [1] [%] | Stability (Cytochrome P450) [%] | Parent compound remaining [2] [%] | remaining at 1 h, 1 µM [3] [%] | Stability ([1]; microsomes, 1 h, 1 µM) | Stability ([3]; microsomes, 1 h, 1 µM) |
| --- | --- | --- | --- | --- | --- | --- |
| COc1ccc(-c2c(C)nc3c(N4CCC(F)(F)C4)cc(C)nn23)cc1OC | > 95 | – | – | > 95 | – | – |
| COc1ccc(-c2c(C)nc3c(N4CCN(C(=O)OC(C)(C)C)C4)cc(C)nn23)cc1OC | > 95 | – | – | > 95 | – | – |
| COc1ccc(-c2c(C)nc3c(N4CC[C@@H](NC(=O)C(F)(F)c5ccccc5)C4)cc(C)nn23)cc1OC | > 95 | 20 | 6 | > 95 | – | – |
| CC(=O)N[C@@H]1CCN(c2cc(C)nn3cc(C)nc23)C1 | > 95 | – | – | > 95 | – | – |
| COc1ccc(-c2c(C)nc3c(N4CC[C@@H](NS(=O)(=O)c5ccc(C(C)=O)cc5)C4)cc(C)nn23)cc1OC | > 95 | 12 | 5 | > 95 | – | – |
| COc1ccc(-c2c(C)nc3c(N4CCN(C(C)=O)CC4)cc(C)nn23)cc1OC | > 95 | – | – | > 95 | – | – |
| COc1ccc(-c2c(C)nc3c(N4CC[C@@H](NC(=O)c5ccccc5)C4)cc(C)nn23)cc1OC | > 95 | – | – | > 95 | – | – |
| COc1ccc(-c2c(C)nc3c(N4CC[C@@H](NC(=O)Cc5ccccc5)C4)cc(C)nn23)cc1OC | > 95 | – | – | > 95 | – | – |
| COc1ccc(-c2c(C)nc3c(N4CC[C@@H](n5cc(-c6ccccc6)nn5)C4)cc(C)nn23)cc1OC | – | – | – | – | Unstable | Unstable |
| COc1ccc(-c2c(C)nc3c(N4CC[C@@H](NC(=O)COc5ccccc5)C4)cc(C)nn23)cc1OC | > 95 | – | – | > 95 | – | – |
| COc1ccc(-c2c(C)nc3c(N4CC[C@@H](NS(C)(=O)=O)C4)cc(C)nn23)cc1OC | > 95 | – | – | > 95 | – | – |
| COc1ccc(-c2c(C)nc3c(N4CC[C@@H](NC(=O)Oc5cccc(C)c5)C4)cc(C)nn23)cc1OC | > 95 | – | – | > 95 | – | – |
| COc1ccc(-c2c(C)nc3c(N4CC[C@@H](F)C4)cc(C)nn23)cc1OC | > 95 | – | – | > 95 | – | – |
| CCN(CCNC(C)=O)c1cc(C)nn2c(-c3ccc(OC)c(OC)c3)c(C)nc12 | > 95 | – | – | > 95 | – | – |
| COc1ccc(-c2c(C)nc3c(N4CC[C@@H](NS(N)(=O)=O)C4)cc(C)nn23)cc1OC | > 95 | – | – | > 95 | – | – |
| COc1ccc(-c2c(C)nc3c(N4CCN(C(=O)OC(C)(C)C)CC4)cc(C)nn23)cc1OC | > 95 | – | – | > 95 | – | – |
| COc1ccc(-c2c(C)nc3c(N4CC[C@@H](NS(=O)(=O)C(C)C)C4)cc(C)nn23)cc1OC | > 95 | – | – | > 95 | – | – |
| COc1ccc(-c2c(C)nc3c(N4CC[C@@H](N)C4)cc(C)nn23)cc1OC | > 95 | – | – | > 95 | – | – |
| COc1ccc(-c2c(C)nc3c(N4CCN(C(=O)C5CCCCC5)CC4)cc(C)nn23)cc1OC | > 95 | – | – | > 95 | – | – |

The remaining lines, values ahead:

| remaining at 1 h, 1 µM [1] [%] | Stability (Cytochrome P450) [%] | Parent compound remaining [2] [%] | remaining at 1 h, 1 µM [3] [%] | Stability ([1]; microsomes, 1 h, 1 µM) | Stability ([3]; microsomes, 1 h, 1 µM) | Compound |
| --- | --- | --- | --- | --- | --- | --- |
| > 95 | – | – | > 95 | – | – | CC(=O)N[C@@H]1CCN(c2cc(C)nn3c(-c4nccs4)c(C)nc23)C1 |
| > 95 | – | – | > 95 | – | – | CC(=O)N[C@@H]1CCN(c2cc(C)nn3c(-c4ccc(C(F)(F)F)cc4)c(C)nc23)C1 |
| > 95 | – | – | > 95 | – | – | CC(=O)N[C@@H]1CCN(c2cc(C)nn3c(-c4cccc(S(=O)(=O)N(C)C)c4)c(C)nc23)C1 |
| > 95 | – | – | > 95 | – | – | COc1cc(-c2c(C)nc3c(N4CC[C@@H](NC(C)=O)C4)cc(C)nn23)cc(OC)c1OC |
| > 95 | – | – | > 95 | – | – | COc1cc(-c2c(C)nc3c(N4CC[C@@H](NC(C)=O)C4)cc(C)nn23)ccc1F |
| > 95 | 84 | 32 | > 95 | – | – | CSc1ccc(-c2c(C)nc3c(N4CC[C@@H](NC(C)=O)C4)cc(C)nn23)cc1 |
| > 95 | – | – | > 95 | – | – | COc1ccc(-c2c(C)nc3c(N4CC[C@@H](NC(C)=O)C4)ccnn23)cc1OC |
| > 95 | – | – | > 95 | – | – | COc1ccc(-c2c(C)nc3c(N4CCOCC4)cc(C)nn23)cc1OC |
| > 95 | 113 | 117 | > 95 | – | – | COc1ccc(-c2c(C)nc3c(N4CC[C@@H](NC(=O)C(F)(F)F)C4)cc(C)nn23)cc1OC |
| > 95 | – | – | > 95 | – | – | COc1ccc(-c2c(C)nc3c(N4CC[C@@H](NC(C)=O)C4)cc(C)nn23)cc1F |
| > 95 | – | – | > 95 | – | – | COc1ccc(-c2c(C)nc3c(N4CC[C@@H](NC(C)=O)C4)cc(C)nn23)cn1 |
| > 95 | – | – | > 95 | – | – | CC(=O)N[C@@H]1CCN(c2cc(C)nn3c(-c4ccc(C#N)cc4)c(C)nc23)C1 |
| > 95 | – | – | > 95 | – | – | CC(=O)N[C@@H]1CCN(c2cc(C)nn3c(-c4cccc(N5CCOCC5)c4)c(C)nc23)C1 |
| > 95 | – | – | > 95 | – | – | CC(=O)N[C@@H]1CCN(c2cc(C)nn3c(-c4ccc5cc[nH]c5c4)c(C)nc23)C1 |
| > 95 | – | – | > 95 | – | – | COc1ccc(-c2c(C)nc3c(N4CC[C@@H](NC(C)=O)C4)cc(Cl)nn23)cc1OC |
| > 95 | – | – | > 95 | – | – | COc1ccc(-c2c(C)nc3c(N4CC[C@@H](N5CCOCC5)C4)cc(C)nn23)cc1OC |
| > 95 | – | – | > 95 | – | – | CC(=O)N[C@@H]1CCN(c2cc(C)nn3c(-c4ccccc4)c(C)nc23)C1 |
| > 95 | – | – | > 95 | – | – | CC(=O)N[C@@H]1CCN(c2cc(C)nn3c(-c4ccco4)c(C)nc23)C1 |
